Source: ChEMBL document CHEMBL1153987 (J Med Chem, 2009)
The source made the active and inactive calls. No cut-off for these calls is given here.

Key:
Jurkat [1] = test: Inhibition of heat-induced HSP70 expression in human Jurkat cells at 50 ug/mL treated for 1 hr before heat induction by Western blot; assay type: functional, cell-based
[2] = target: Heat shock protein beta-1 (Homo sapiens) (UniProt P04792); test: Enhancement of HSP27 Ser78 phosphorylation in human HeLa cells at 50 ug/mL treated for 1 hr; assay type: cell-based
Summary of the method: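 HeLa cells in DMEM + 10% calf serum, exponentially growing, exposed 1 h to 50 μg/ml compound; total cell extracts probed by Western blot with rabbit antibody to human HSP27 phospho-Ser78, alkaline phosphatase-conjugated goat anti-rabbit secondary, colorimetric detection.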

[3] = Inhibition of CK2 assessed as level of ATP utilized by luciferase-based bioluminescence assay
[4] = Inhibition of CAMK2 assessed as level of ATP utilized by luciferase-based bioluminescence assay
Jurkat [5] = test: Inhibition of heat-induced increase in nuclear HSF1 protein level in human Jurkat cells at 50 ug/mL treated for 1 hr before heat induction by Western blot; assay type: functional, cell-based
Summary of the method: (§1)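 Cells were pretreated with compound for 1 h, then heat-shocked at 43 °C for 30 min. Nuclear extracts, the same ones prepared for EMSA, were analysed by Western blot with rabbit anti-HSF1 and goat anti-rabbit HRP, with chemiluminescent detection. Nuclear HSF1 level was read from band intensity. The phosphorylation state was read as reduced gel mobility of the HSF1 band.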

HeLa [6] = test: Inhibition of heat-induced increase in nuclear HSF1 protein level in human HeLa cells at 50 ug/mL treated for 1 hr before heat induction by Western blot; assay type: functional, cell-based; summary of the method: as §1
Jurkat [7] = test: Inhibition of heat-induced increase in nuclear HSF1 protein phosphorylation in human Jurkat cells assessed as decrease in protein mobility at 50 ug/mL treated for 1 hr before heat induction by EMSA; assay type: functional, cell-based; summary of the method: as §1
HeLa [8] = test: Inhibition of heat-induced increase in nuclear HSF1 protein phosphorylation in human HeLa cells assessed as decrease in protein mobility at 50 ug/mL treated for 1 hr before heat induction by EMSA; assay type: functional, cell-based; summary of the method: as §1

Sequence of Heat shock protein beta-1 (Homo sapiens) (P04792 whole entry): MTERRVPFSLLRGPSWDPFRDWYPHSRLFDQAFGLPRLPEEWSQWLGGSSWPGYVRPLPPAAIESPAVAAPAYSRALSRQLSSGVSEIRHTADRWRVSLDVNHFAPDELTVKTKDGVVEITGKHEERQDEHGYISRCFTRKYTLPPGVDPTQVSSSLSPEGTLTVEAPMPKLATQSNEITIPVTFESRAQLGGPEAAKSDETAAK

Compound: O=C(O)COc1cc(O)c2c(=O)c(O)c(-c3ccc(O)c(O)c3)oc2c1
- Activity (Jurkat [1]): inactive
- Activity [2]: inactive
- IC50 [3]: 9.7 µM
- IC50 [4]: 9.3 µM

Compound: COc1cc(-c2oc3cc(O)cc(O)c3c(=O)c2O)ccc1O [ISORHAMNETIN]
- Activity (Jurkat [1]): Active
- Activity [2]: inactive
- IC50 [3]: 0.5 µM
- IC50 [4]: 0.91 µM

Compound: COc1cc(O)c2c(=O)c(O)c(-c3ccc(O)c(O)c3)oc2c1 [RHAMNETIN]
- Activity (Jurkat [1]): Active
- Activity [2]: Active
- IC50 [3]: 9.7 µM
- IC50 [4]: 8.9 µM

Compound: COC(=O)COc1cc(O)cc2oc(-c3ccc(O)c(O)c3)c(O)c(=O)c12
- Activity (Jurkat [1]): inactive
- Activity [2]: inactive
- IC50 [3]: > 100 µM
- IC50 [4]: 69 µM

Compound: COC(=O)COc1cc(O)c2c(=O)c(O)c(-c3ccc(O)c(O)c3)oc2c1
- Activity (Jurkat [1]): Active
- Activity [2]: Active
- IC50 [3]: 0.85 µM
- IC50 [4]: 9.1 µM

Compound: COC(=O)COc1cc(-c2oc3cc(O)cc(O)c3c(=O)c2O)ccc1O
- Activity (Jurkat [1]): Active
- Activity [2]: inactive
- IC50 [3]: 53 µM
- IC50 [4]: 6.3 µM

Compound: COc1c(-c2ccc(O)c(O)c2)oc2cc(O)cc(O)c2c1=O [3-O-METHYLQUERCETIN]
- Activity (Jurkat [1]): inactive
- Activity [2]: inactive
- IC50 [3]: 0.83 µM
- IC50 [4]: > 100 µM

Compound: O=C(O)COc1c(-c2ccc(O)c(O)c2)oc2cc(O)cc(O)c2c1=O
- Activity (Jurkat [1]): inactive
- Activity [2]: inactive
- IC50 [3]: 2.45 µM
- IC50 [4]: > 100 µM

Compound: COc1ccc(-c2oc3cc(O)cc(O)c3c(=O)c2O)cc1O [TAMARIXETIN]
- Activity [2]: inactive
- IC50 [3]: > 100 µM
- IC50 [4]: 16.4 µM

Compound: O=c1c(O)c(-c2ccc(O)c(O)c2)oc2cc(O)cc(O)c12 [QUERCETIN]
- Activity (Jurkat [1]): Active
- Activity [2]: Active
- Activity (Jurkat [5]): inactive
- Activity (HeLa [6]): inactive
- Activity (Jurkat [7]): Active
- Activity (HeLa [8]): Active
- IC50 [3]: 5.6 µM
- IC50 [4]: 3.3 µM

Compound: COc1cc(O)cc2oc(-c3ccc(O)c(O)c3)c(O)c(=O)c12
- Activity (Jurkat [1]): inactive
- Activity [2]: inactive
- IC50 [3]: > 100 µM
- IC50 [4]: 4 µM
